Source: ChEMBL document CHEMBL4304781, “Development of Highly Selective Pyrimidine-Based Aldosterone Synthase (CYP11B2) Inhibitors” (ACS Med Chem Lett, 2019)
pIC50: −log10 of the molar value. Values after ≈ are worked out from the molar mass of the structure shown. One block for each compound: values may come before it.

Assays:
[1] = biological target: T1, Cytochrome P450 11B2, mitochondrial (Homo sapiens, UniProt P19099); assay: Inhibition of human recombinant CYP11B2 using deoxycorticosterone as substrate incubated for 90 mins by cell-based HPLC analysis
T1 sequence (P19099 whole entry): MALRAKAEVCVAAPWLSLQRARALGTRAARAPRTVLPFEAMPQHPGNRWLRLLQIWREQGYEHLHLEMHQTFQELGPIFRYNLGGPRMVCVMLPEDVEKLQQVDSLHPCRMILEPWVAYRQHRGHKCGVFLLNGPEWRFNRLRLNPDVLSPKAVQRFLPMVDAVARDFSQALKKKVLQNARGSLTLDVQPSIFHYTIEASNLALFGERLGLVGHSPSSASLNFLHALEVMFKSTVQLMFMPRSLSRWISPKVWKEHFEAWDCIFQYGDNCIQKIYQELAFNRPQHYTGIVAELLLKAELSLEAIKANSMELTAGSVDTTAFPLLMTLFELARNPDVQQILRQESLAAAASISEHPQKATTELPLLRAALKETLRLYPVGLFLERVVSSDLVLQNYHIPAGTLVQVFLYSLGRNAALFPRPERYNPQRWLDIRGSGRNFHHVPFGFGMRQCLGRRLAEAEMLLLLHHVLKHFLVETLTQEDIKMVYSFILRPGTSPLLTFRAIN
Outline: (§1)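 Recombinant human CYP11B2 or CYP11B1. Substrate and product steroids both monitored by HPLC-MS. Selectivity taken as CYP11B1 IC50 / CYP11B2 IC50.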

[2] = biological target: T2, Cytochrome P450 11B1, mitochondrial (Homo sapiens, UniProt P15538); assay: Inhibition of human recombinant CYP11B1 using deoxycortisol as substrate incubated for 60 mins by cell-based HPLC analysis; format: ADME; outline: as §1
T2 sequence (P15538 whole entry): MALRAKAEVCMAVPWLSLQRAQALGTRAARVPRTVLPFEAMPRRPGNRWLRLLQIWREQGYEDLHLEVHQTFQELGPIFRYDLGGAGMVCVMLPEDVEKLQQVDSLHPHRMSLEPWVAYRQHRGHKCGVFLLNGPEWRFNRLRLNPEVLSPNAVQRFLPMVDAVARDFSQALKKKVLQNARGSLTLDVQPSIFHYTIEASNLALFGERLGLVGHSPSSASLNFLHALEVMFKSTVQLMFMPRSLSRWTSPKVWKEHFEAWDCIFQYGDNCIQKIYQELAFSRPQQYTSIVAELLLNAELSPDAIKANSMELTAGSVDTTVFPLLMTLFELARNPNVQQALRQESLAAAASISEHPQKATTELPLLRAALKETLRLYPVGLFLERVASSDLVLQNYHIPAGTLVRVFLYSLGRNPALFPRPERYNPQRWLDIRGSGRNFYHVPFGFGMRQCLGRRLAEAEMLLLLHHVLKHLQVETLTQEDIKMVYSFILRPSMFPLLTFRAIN

Homo sapiens [3] = species: Homo sapiens; assay: Selectivity index, ratio of IC50 for human recombinant CYP11B1 to IC50 for human recombinant CYP11B2; outline: as §1
[4] = Stability in cynomolgus monkey liver microsomes assessed as parent compound remaining at 1 uM measured after 65 mins by LC/MS-MS analysis; format: ADME, Macaca fascicularis, Microsome; details: read-out: Stability
Outline: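 Parent compound percentage remaining after 65 min incubation with cynomolgus monkey liver microsomes.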

[5] = Cmax in cynomolgus monkey at 1 mg/kg, po measured after 24 or 72 hrs; format: ADME, organism-based, Macaca fascicularis; set-up: dose 1 mg/kg, route oral; details: in vivo
Outline: (§2)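 Male cynomolgus monkeys dosed orally at 1 mg/kg in 0.5% CMC, 0.1% Tween-80, 1% DMSO. Plasma drug concentrations followed out to 24 or 72 h. Cmax, Tmax, AUC0-24 and t1/2 derived from plasma levels.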

[6] = Tmax in cynomolgus monkey at 1 mg/kg, po measured after 24 or 72 hrs; format: ADME, organism-based, Macaca fascicularis; details: in vivo; outline: as §2
[7] = AUC (0 to 24 hrs) in cynomolgus monkey at 1 mg/kg, po measured after 24 or 72 hrs; format: ADME, organism-based, Macaca fascicularis; set-up: time < 24 hr, dose 1 mg/kg, route oral; details: in vivo; outline: as §2
[8] = Half life in cynomolgus monkey at 1 mg/kg, po measured after 24 or 72 hrs; format: ADME, organism-based, Macaca fascicularis; details: in vivo; outline: as §2
Cynomolgus monkey [9] = assay: Effect on ACTH-induced 11-deoxycortisol level in cynomolgus monkey at 0.2 to 3 mg/kg, po administered 10 mins prior to ACTH stimulation for 7 days; format: ADME, organism-based, Macaca fascicularis; details: in vivo
Outline: (§3)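 Conscious male cynomolgus monkeys. Day 1: vehicle, then ACTH challenge to drive adrenal steroidogenesis. Repeated after 7-day recovery with oral compound at 0.2, 1 and 3 mg/kg given 10 min before ACTH. Plasma aldosterone, cortisol, DOC and 11-deoxycortisol measured and AUCs calculated. Day 8 change expressed against each animal's own day 1 steroid AUC.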

Cynomolgus monkey [10] = assay: In vivo inhibition of CYP11B2 in cynomolgus monkey assessed as reduction in ACTH-induced plasma aldosterone AUC administered orally 10 mins prior to ACTH stimulation for 7 days; format: functional, organism-based; details: Macaca fascicularis; outline: as §3
Cynomolgus monkey [11] = assay: In vivo inhibition of CYP11B2 in cynomolgus monkey assessed as reduction in ACTH-induced plasma aldosterone AUC at 1 mg/kg, po administered 10 mins prior to ACTH stimulation for 7 days relative to control; format: functional; details: Macaca fascicularis; outline: as §3
Cynomolgus monkey [12] = assay: In vivo inhibition of CYP11B2 in cynomolgus monkey assessed as reduction in ACTH-induced plasma aldosterone AUC at 0.2 mg/kg, po administered 10 mins prior to ACTH stimulation for 7 days relative to control; format: functional; details: Macaca fascicularis; outline: as §3
Cynomolgus monkey [13] = assay: In vivo inhibition of CYP11B2 in cynomolgus monkey assessed as reduction in ACTH-induced plasma aldosterone AUC at 3 mg/kg, po administered 10 mins prior to ACTH stimulation for 7 days relative to control; format: functional; details: Macaca fascicularis; outline: as §3
Cynomolgus monkey [14] = assay: Effect on ACTH-induced DOC level in cynomolgus monkey at 0.2 to 3 mg/kg, po administered 10 mins prior to ACTH stimulation for 7 days; format: ADME, organism-based, Macaca fascicularis; details: in vivo; outline: as §3
Aromatase = biological target: T3, Aromatase (Homo sapiens, UniProt P11511); assay: Inhibition of CYP19 (unknown origin)
T3 sequence (P11511 whole entry): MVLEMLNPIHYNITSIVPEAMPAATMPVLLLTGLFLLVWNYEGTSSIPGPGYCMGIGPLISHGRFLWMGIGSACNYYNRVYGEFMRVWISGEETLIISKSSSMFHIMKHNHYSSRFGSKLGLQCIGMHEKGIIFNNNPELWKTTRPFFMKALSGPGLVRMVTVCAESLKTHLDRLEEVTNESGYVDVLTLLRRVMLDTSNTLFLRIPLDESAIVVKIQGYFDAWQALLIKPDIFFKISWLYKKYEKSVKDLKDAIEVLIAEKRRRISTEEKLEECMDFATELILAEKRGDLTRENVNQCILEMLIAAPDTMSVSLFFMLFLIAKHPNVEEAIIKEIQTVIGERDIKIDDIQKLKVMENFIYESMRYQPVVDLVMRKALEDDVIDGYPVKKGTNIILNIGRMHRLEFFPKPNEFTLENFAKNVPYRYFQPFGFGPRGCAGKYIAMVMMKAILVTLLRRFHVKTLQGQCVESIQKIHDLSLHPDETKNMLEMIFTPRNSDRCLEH

Homo sapiens [15] = species: Homo sapiens; assay: Selectivity index, ratio of IC50 for CYP19 (unknown origin) to IC50 for human recombinant CYP11B2
Homo sapiens [16] = species: Homo sapiens; assay: Selectivity index, ratio of IC50 for CYP2C19 (unknown origin) to IC50 for human recombinant CYP11B2
Homo sapiens [17] = species: Homo sapiens; assay: Selectivity index, ratio of IC50 for CYP3A4 (unknown origin) to IC50 for human recombinant CYP11B2
Homo sapiens [18] = species: Homo sapiens; assay: Selectivity index, ratio of IC50 for CYP2C9 (unknown origin) to IC50 for human recombinant CYP11B2
Homo sapiens [19] = species: Homo sapiens; assay: Selectivity index, ratio of IC50 for CYP17 (unknown origin) to IC50 for human recombinant CYP11B2
Homo sapiens [20] = species: Homo sapiens; assay: Selectivity index, ratio of IC50 for CYP2D6 (unknown origin) to IC50 for human recombinant CYP11B2
Macaca fascicularis = species: Macaca fascicularis; assay: Selectivity index, ratio of IC50 for cynomolgus monkey CYP11B1 to IC50 for cynomolgus monkey CYP11B2
[21] = Inhibition of cynomolgus monkey CYP11B2; set-up: species or system Macaca fascicularis
[22] = Inhibition of cynomolgus monkey CYP11B1; format: ADME, Macaca fascicularis
[23] = Thermodynamic solubility in phosphate free buffer pH 7.4 incubated for 24 hrs by HPLC/LCMS-MS based shake flask method; format: physicochemical; details: read-out: Therm_solubility
[24] = Fraction unbound in cynomolgus monkey plasma incubated for 6 hrs by HPLC-MS/MS analysis; format: ADME, cell-free, Macaca fascicularis
Cynomolgus monkey [25] = assay: Effect on ACTH-induced cortisol level in cynomolgus monkey at 0.2 to 3 mg/kg, po administered 10 mins prior to ACTH stimulation for 7 days; format: ADME, organism-based, Macaca fascicularis; details: in vivo; outline: as §3

Ratio IC50 (Homo sapiens [3]): 244
remaining at 65 min, 1 µM [4]: 72%
Cmax [5]: 1260 nM
Tmax [6]: 0.5 h
AUC(0-t) at 24 h [7]: 3 µM·h
half-life [8]: 4.2 h
Structure (SMILES): Cc1ncncc1-c1nc2cc(F)c(F)cc2n1C1CC1

pIC50 [1]: 8.10
pIC50 [2]: 5.48
Ratio IC50 (Homo sapiens [3]): 416
remaining at 65 min, 1 µM [4]: 78%
Structure (SMILES): CCc1ncncc1-c1nc2cc(F)c(F)cc2n1C1CC1

pIC50 (Aromatase): 5.19
pIC50 [1]: 7.60
pIC50 [2]: 5.32
Ratio IC50 (Homo sapiens [3]): 190
remaining at 65 min, 1 µM [4]: 99%
Cmax [5]: 410 nM
Tmax [6]: 2 h
AUC(0-t) at 24 h [7]: 7.8 µM·h
half-life [8]: 30 h
Ratio IC50 (Homo sapiens [15]): 250
Ratio IC50 (Homo sapiens [16]): > 1000
Ratio IC50 (Homo sapiens [17]): > 1000
Ratio IC50 (Homo sapiens [18]): > 1000
Ratio IC50 (Homo sapiens [19]): > 1000
Ratio IC50 (Homo sapiens [20]): > 1000
Ratio IC50 (Macaca fascicularis): 702
pIC50 [21]: 7.89
pIC50 [22]: 5.05
solubility thermodynamic at 24 h [23]: 9 µM (≈ 3.06 µg/mL)
fraction unbound at 6 h [24]: 0.16
Structure (SMILES): Fc1cc2nc(-c3cncnc3C(F)(F)F)n(C3CC3)c2cc1F
Activity (Cynomolgus monkey [9]): Non-Toxic
inhibition (Cynomolgus monkey [10]): Dose-dependent effect
inhibition in vivo at 1 mg/kg (Cynomolgus monkey [11]): 88%
inhibition in vivo at 0.2 mg/kg (Cynomolgus monkey [12]): 68%
inhibition in vivo at 3 mg/kg (Cynomolgus monkey [13]): 93%
Activity (Cynomolgus monkey [14]): Non-Toxic
Activity (Cynomolgus monkey [25]): Non-Toxic

pIC50 [1]: > 8.70
pIC50 [2]: 6.41
Ratio IC50 (Homo sapiens [3]): > 195
Structure (SMILES): CNc1ncncc1-c1nc2cc(F)c(F)cc2n1C1CC1

Continued, compound first:

Structure (SMILES): Fc1ccc2nc(-n3ccnn3)n(C3CC3)c2c1
pIC50 [1]: 5.97
pIC50 [2]: 5.04
Ratio IC50 (Homo sapiens [3]): 8.5

Structure (SMILES): Fc1ccc2nc(-c3cncs3)n(C3CC3)c2c1
pIC50 [1]: 7.21
pIC50 [2]: 5.34
Ratio IC50 (Homo sapiens [3]): 73

Structure (SMILES): CN(C)c1ncncc1-c1nc2cc(F)c(F)cc2n1C1CC1
pIC50 [1]: 7.54
pIC50 [2]: 5.33
Ratio IC50 (Homo sapiens [3]): 159
remaining at 65 min, 1 µM [4]: 6%

Structure (SMILES): CC(F)(F)c1ncncc1-c1nc2cc(F)c(F)cc2n1C1CC1
pIC50 [1]: 7.30
pIC50 [2]: 5.24
Ratio IC50 (Homo sapiens [3]): 114

Structure (SMILES): Fc1ccc2nc(-c3cccnn3)n(C3CC3)c2c1
pIC50 [1]: 6.39
pIC50 [2]: < 5.00
Ratio IC50 (Homo sapiens [3]): > 24

Structure (SMILES): Fc1cc2nc(-c3cncnc3C(F)F)n(C3CC3)c2cc1F
pIC50 [1]: 7.74
pIC50 [2]: 5.36
Ratio IC50 (Homo sapiens [3]): 240
remaining at 65 min, 1 µM [4]: 106%
Cmax [5]: 620 nM
Tmax [6]: 1 h
AUC(0-t) at 24 h [7]: 8.8 µM·h
half-life [8]: 15.3 h

Structure (SMILES): Fc1cc2nc(-c3cncnc3C3CC3)n(C3CC3)c2cc1F
pIC50 [1]: 6.76
pIC50 [2]: < 5.00
Ratio IC50 (Homo sapiens [3]): > 58

Structure (SMILES): Fc1ccc2nc(-c3cnccn3)n(C3CC3)c2c1
pIC50 [1]: 6.27
pIC50 [2]: < 5.00
Ratio IC50 (Homo sapiens [3]): > 18
